From ChEMBL document CHEMBL3352262, “Synthesis and structure-activity relationships of pteridine dione and trione monocarboxylate transporter 1 inhibitors” (J Med Chem, 2014) come the findings set out here.

The test system of one data set is Raji. The data set can be described thus: Growth inhibition of human Raji cells after 96 hrs by MTT assay. The format is functional, cell-based. The gist of the method: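 Human Raji Burkitt lymphoma cells were seeded at 20000/well and cultured with compound or vehicle for 4 days (96 h) in 5% CO2. MTT reagent was added for 5 h, then 2-propanol/0.04 N HCl, and absorbance was read at 570 and 630 nm. EC50 came from curve fitting.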
For orientation: Tetrazolium dyes change colour on reduction, which living cells bring about.

Data set [1] concerns MCF7. The experiment in a line: Growth inhibition of human MCF7 cells overexpressing MCT4 at 10 uM after 4 days by MTT assay. The format is cell-based. As to conditions: mcf7, 96 h. The essentials: (§1)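 MCF7 cells engineered to overexpress mouse MCT1 or human MCT4 were seeded at 2000/well and compound was added the next day. Cells were cultured 4 days in 5% CO2, then given MTT reagent for 5 h and solubilized with 2-propanol/0.04 N HCl. Absorbance was read at 570 and 630 nm, in triplicate. The highest concentration tested on MCF7_MCT4 cells was 10 μM.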

Data set [2] relates to MCF7. The experiment in a line: Growth inhibition of human MCF7 cells overexpressing MCT4 up to 10 uM after 4 days by MTT assay. The format is cell-based. To be noted: mcf7, 96 h. The essentials:
as §1

In data set [3] the test system is MCF7. The data set can be described thus: Growth inhibition of human MCF7 cells overexpressing MCT1 after 4 days by MTT assay. In kind it is functional, cell-based. To be noted: MCF7, 96 h. The essentials:
as §1

Data set [4] has as its system MCF7. The data set can be described thus: Growth inhibition of human MCF7 cells overexpressing MCT4 after 4 days by MTT assay. The format is cell-based. As to conditions: MCF7, 96 h. The gist of the method:
as §1

Data set [5] deals with T1, Monocarboxylate transporter 4 (Homo sapiens) (UniProt O15427).
T1 sequence (whole entry): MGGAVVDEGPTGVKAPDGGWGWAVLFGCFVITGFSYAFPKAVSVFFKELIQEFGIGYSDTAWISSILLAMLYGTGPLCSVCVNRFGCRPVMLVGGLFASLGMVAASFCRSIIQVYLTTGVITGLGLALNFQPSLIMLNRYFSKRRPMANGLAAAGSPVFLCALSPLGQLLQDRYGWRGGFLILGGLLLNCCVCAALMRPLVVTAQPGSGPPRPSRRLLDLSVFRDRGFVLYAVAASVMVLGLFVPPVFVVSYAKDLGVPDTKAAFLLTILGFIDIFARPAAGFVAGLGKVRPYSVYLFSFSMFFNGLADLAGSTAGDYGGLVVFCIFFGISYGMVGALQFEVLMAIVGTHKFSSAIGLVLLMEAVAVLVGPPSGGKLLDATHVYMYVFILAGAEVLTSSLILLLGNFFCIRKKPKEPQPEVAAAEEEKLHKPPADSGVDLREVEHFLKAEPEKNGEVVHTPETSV
The data set can be described thus: Inhibition of MCT4 (unknown origin) overexpressed in human MCF7 cells assessed as inhibition of transporter-mediated [14C]lactate transport after 10 mins by scintillation counting. The format is cell-based.

Each structure is given as a SMILES string. Active and inactive are the calls of the source. The calls are words filed in the database; no cut-off is given here.

The EC50 is the midpoint of the concentration-response curve. Regarding `CC(C)Cn1c(=O)n(C)c(=O)c2nc(/C=C\CCCO)c(Cc3cccc4ccccc34)nc21`, the EC50 with Raji was 0.07 µM. Further, the Activity entry in the data set with MCF7 [1] is given as “Toxic”.

As for `CC(C)Cn1c(=O)n(C)c(=O)c2nc(C(=O)N(C)CCCO)c(Cc3cccc4ccccc34)nc21`, the EC50 with Raji was > 10 µM.

Consider `CC(C)Cn1c(=O)n(C)c(=O)c2nc(CCCCCO)c(Cc3cccc4ccccc34)nc21`, for which, in the data set with Raji, the concentration giving a half-maximal response (EC50) was determined as 0.058 µM. Also, in the data set with MCF7 [2], the Activity entry is listed as “Non-toxic”.

Compound `CC(C)Cn1c(=O)n(C)c(=O)c2nc(SCCCO)c(Cc3cccc4ccccc34)nc21` had an EC50 in the data set on Raji of 0.151 µM.

For the compound `COCCCCCc1nc2c(=O)n(C)c(=O)n(CC(C)C)c2nc1Cc1cccc2ccccc12`, the concentration giving a half-maximal response (EC50) with Raji was found to be 5.78 µM.

The compound `CC(C)Cn1c(=O)n(C)c(=O)c2nc([S+]([O-])CCCO)c(Cc3cccc4ccccc34)nc21` (stereo not drawn) gave an EC50 in the data set on Raji of 1.99 µM.

`CC(C)Cn1c(=O)n(C)c(=O)c2nc(CCCCO)c(Cc3cccc4ccccc34)nc21` returned a concentration giving a half-maximal response (EC50) in the data set on Raji of 0.285 µM.

On to `CC(C)Cn1c(=O)n(C)c(=O)c2c1nc(Cc1cccc3ccccc13)c(=O)n2CCCCCO`, for which the midpoint of the response in the data set on Raji, the EC50, lay at 1.42 µM.

Take `CC(C)Cn1c(=O)n(C)c(=O)c2nc(-c3c(CCCO)nnn3C)c(Cc3cccc4ccccc34)nc21`: the half-maximal effective concentration (EC50) in the data set with Raji is > 10 µM.

For the compound `CC(C)Cn1c(=O)n(C)c(=O)c2nc(SCCCCO)c(Cc3cccc4ccccc34)nc21`, the EC50 with Raji was 0.037 µM. Also, in the data set on MCF7 [2], the Activity entry is recorded as “Non-toxic”.

In the case of `CC(C)Cn1c(=O)n(C)c(=O)c2[nH]c(=O)c(Cc3cccc4ccccc34)nc21`, the EC50 in the data set with Raji was > 10 µM.

`CC(C)Cn1c(=O)n(C)c(=O)c2nc(CCCCCCO)c(Cc3cccc4ccccc34)nc21` gave an EC50 with Raji of 1.69 µM.

The compound `CC(C)Cn1c(=O)n(C)c(=O)c2nc(SCCO)c(Cc3cccc4ccccc34)nc21` showed an EC50 with Raji of 2.85 µM.

Regarding `CC(C)Cn1c(=O)n(C)c(=O)c2c1nc(Cc1cccc3ccccc13)c(=O)n2CCCCO`, a half-maximal effect in the data set with Raji (EC50) was put at 0.15 µM.

As for `CC(C)Cc1nn(C)c(=O)c2c(SCCCO)n(Cc3cccc4ccccc34)cc12`, the figures for the EC50 in the data set on Raji, in the data set on MCF7 [3] and with MCF7 [4] were 0.0005 µM, 0.021 µM and > 10 µM, respectively. In addition, the inhibition entry in data set [5] was “inactive”.

Consider `Cc1n[nH]c(C)c1Cc1nc2c(nc1CCCCCO)c(=O)n(C)c(=O)n2CC(C)C`, for which, in the data set on Raji, the EC50 is > 10 µM.

Take `CC(C)Cn1c(=O)n(C)c(=O)c2nc(-c3nnn(C)c3CCCO)c(Cc3cccc4ccccc34)nc21`: the EC50 in the data set on Raji was > 10 µM.

In the data set with Raji, `Cc1n[nH]c(C)c1Cc1sc2c(c1C(=O)N1C[C@H](O)CO1)c(=O)n(C)c(=O)n2CC(C)C` came in with an EC50 of 0.018 µM.

With `CC(C)Cn1c(=O)n(C)c(=O)c2nc(C(=O)NCCCO)c(Cc3cccc4ccccc34)nc21`, in the data set on Raji, the half-maximal effective concentration (EC50) is > 10 µM.

`CC(C)Cn1c(=O)n(C)c(=O)c2nc(S(=O)(=O)CCCO)c(Cc3cccc4ccccc34)nc21`: in the data set on Raji, a half-maximal effect (EC50) was put at 3.75 µM.

Turning to `CC(C)Cn1c(=O)n(C)c(=O)c2c1nc(Cc1cccc3ccccc13)c(=O)n2CCCCCCO`, the 50% effective concentration (EC50) in the data set with Raji is > 10 µM.

Take `CC(C)Cn1c(=O)n(C)c(=O)c2nc(-c3[nH]nnc3CCCO)c(Cc3cccc4ccccc34)nc21`: in the data set on Raji, it took 6.02 µM to reach a half-maximal effect (EC50).
